Cav3 T inh: human Cav3.2 channel inhibition, primary screen | B-score at 10 µM | Cav3.2-expressing cells, Fluo-4 calcium fluorescence FDSS; active compounds read low | 4% of 100,000 active;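 active = single-dose well whose peak fluorescence ratio is a statistical outlier from its plate by either plate-standardised score or position-corrected B-score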
Target sequence (O95180 whole entry, looked up): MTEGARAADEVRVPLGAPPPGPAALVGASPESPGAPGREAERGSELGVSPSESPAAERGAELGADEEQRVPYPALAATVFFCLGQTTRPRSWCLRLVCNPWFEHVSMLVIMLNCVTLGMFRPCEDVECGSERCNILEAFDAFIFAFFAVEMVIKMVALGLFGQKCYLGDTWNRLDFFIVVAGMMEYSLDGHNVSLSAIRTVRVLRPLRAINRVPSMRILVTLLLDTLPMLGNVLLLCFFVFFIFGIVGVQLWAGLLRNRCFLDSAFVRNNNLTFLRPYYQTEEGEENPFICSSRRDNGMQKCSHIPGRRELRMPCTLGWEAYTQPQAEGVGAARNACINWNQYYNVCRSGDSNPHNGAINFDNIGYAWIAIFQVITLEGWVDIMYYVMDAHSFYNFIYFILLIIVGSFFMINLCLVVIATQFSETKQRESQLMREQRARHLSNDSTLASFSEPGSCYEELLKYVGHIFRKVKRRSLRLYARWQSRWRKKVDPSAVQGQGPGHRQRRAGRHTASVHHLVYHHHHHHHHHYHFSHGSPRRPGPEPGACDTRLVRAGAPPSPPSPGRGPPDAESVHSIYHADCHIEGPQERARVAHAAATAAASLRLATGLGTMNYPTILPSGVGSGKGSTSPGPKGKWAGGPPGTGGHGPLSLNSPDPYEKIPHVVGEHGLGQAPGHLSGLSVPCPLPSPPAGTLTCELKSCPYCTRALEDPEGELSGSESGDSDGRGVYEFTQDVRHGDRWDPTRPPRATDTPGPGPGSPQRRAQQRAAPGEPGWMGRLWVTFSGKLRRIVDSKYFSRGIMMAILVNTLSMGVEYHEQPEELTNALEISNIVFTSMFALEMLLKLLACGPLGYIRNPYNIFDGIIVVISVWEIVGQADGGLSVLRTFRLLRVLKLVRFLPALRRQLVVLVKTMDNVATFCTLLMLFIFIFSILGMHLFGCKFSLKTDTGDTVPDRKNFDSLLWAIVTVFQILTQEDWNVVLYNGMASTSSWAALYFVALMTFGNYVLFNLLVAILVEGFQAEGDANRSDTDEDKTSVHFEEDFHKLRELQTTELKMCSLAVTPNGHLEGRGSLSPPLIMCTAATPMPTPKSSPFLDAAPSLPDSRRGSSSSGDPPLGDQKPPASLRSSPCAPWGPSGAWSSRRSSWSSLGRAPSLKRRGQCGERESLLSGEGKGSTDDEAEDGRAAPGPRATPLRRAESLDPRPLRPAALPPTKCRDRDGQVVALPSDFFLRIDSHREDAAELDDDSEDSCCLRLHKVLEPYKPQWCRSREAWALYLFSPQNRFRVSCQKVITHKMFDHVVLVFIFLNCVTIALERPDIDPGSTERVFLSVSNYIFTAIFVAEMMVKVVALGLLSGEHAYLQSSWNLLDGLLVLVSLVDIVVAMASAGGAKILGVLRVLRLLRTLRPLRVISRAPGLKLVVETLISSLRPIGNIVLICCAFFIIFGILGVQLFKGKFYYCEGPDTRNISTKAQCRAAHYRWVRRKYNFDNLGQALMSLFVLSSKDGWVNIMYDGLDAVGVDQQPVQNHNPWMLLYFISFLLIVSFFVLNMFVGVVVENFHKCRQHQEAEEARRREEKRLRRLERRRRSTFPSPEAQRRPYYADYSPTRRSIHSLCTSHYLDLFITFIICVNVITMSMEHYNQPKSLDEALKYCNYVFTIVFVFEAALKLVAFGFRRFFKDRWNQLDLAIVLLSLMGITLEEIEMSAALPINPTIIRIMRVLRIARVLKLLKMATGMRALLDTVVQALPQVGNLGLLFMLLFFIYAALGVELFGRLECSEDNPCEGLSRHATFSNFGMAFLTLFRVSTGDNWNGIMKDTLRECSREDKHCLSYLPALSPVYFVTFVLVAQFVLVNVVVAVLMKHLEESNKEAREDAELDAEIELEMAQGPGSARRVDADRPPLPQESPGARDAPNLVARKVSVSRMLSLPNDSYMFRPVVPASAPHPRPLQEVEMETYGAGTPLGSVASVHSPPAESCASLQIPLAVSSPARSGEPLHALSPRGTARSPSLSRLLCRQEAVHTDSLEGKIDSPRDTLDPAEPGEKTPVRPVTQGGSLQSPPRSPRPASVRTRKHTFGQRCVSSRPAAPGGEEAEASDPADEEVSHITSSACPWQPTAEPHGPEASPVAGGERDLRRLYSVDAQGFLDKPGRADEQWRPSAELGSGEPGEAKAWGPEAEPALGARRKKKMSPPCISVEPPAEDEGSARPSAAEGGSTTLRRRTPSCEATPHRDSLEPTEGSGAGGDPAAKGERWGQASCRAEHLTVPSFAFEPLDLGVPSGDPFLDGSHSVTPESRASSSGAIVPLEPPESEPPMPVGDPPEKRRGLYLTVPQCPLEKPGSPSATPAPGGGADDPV
HIV Rev-RRE inh: HIV Rev-RRE protein-RNA interaction inhibition. 0.79% of 97,000 active. Rev peptide-RRE RNA binding, FRET. P05866. inhibition, % at 8 µM. AID 704;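 active = inhibition above the screen-wide mean plus 3 SD, cut at about 35% in these data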
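Assay system: Labelled RRE RNA duplex and labelled Rev peptide | Times: 5 min preincubation and 15 min binding, 25 °C | Detection: FRET, ex 480 nm, em 540 and 671 nm | Evaluation: % inhibition of FRET ratio versus controls | Benchmarks: DMSO wells as 0% and neomycin B wells as 100% inhibition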
CYP2C9 activ: CYP2C9 (human) activation. recombinant CYP2C9, luciferin-H conversion, luminescence; active compounds read high; factor 1 = untreated enzyme, 0 = blocked. 1.4% of 96,000 active. activation factor at 5 µM. P11712. AID 1024;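 active = activation factor of 2 or more for CYP2C9 at a 5 µM dose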
CYP2C19 inh: inhibitors of human CYP2C19 | 21% of 96,000 active | AID 778 | CYP2C19 Supersomes, luciferin-H EGE luminescence, 30 min | P33261 | inhibition, % at 5 µM;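 active = CYP2C19 inhibition above a set limit at 5 µM in the primary screen, cut at about 50% in these data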
CYP2C9 inh: human CYP2C9 inhibition; 20% of 96,000 active; CYP2C9 Supersomes, luciferin-H conversion, luminescence; AID 777; P11712; inhibition, % at 5 µM;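 active = blocking of liver enzyme CYP2C9 beyond about 50% at 5 µM, limit read from the data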
CYP2C19 activ: activators of human cytochrome P450 2C19. P33261. recombinant CYP2C19, luciferin-H EGE luminescence; active compounds read high; 0 = fully inhibited enzyme, 1 = untreated enzyme. activation factor at 5 µM. 96,000 tested, under 10 active;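 active = activation factor of at least 2 at 5 µM in the primary screen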
Numbers stand for hits; 0 = inactive; - = no result given; [ ] = remark or other dose. Most compounds without a hit are left out; they make up all but 27% or so of the library.

SMILES	Cav3 T inh	HIV Rev-RRE inh	CYP2C9 activ	CYP2C19 inh	CYP2C9 inh	CYP2C19 activ
Cc1ccc(Nc2nc(N)nc(CSc3nccn3C)n2)cc1	0	0	0	0	0	0
CSCC[C@H](NC(=O)CCNC(C)=O)c1nc2ccccc2[nH]1	0	0	0	0	0	0
COc1ccc(NC2c3ccccc3C(=O)N2c2cccnc2)cc1Cl (stereo not given)	0	-	0	81	58	0
O=S(=O)(c1ccc(F)cc1)N1CN(Cc2ccco2)c2nc3ccccc3nc21	0	0	0	82.2	59.9	0
Cc1ccc(NC(=S)N/N=C/c2ccc(OCCC(C)C)cc2)c(C)c1	-	0	0	0	65	0
CCCCC(c1nnnn1C1CCCC1)N1CCN(C2CCCCC2)CC1 (stereo not given)	0	0	0	0	0	0
CN(C)c1nc(NCc2ccccc2)nc(N/N=C/c2ccc(Cl)cc2Cl)n1	0	0	0	0	0	0
COc1ccc(CCNC(=O)COC(=O)c2ccc(Br)o2)cc1	-3.8	0	0	0	78	0
COC(=O)c1cc(NC2c3ccccc3C(=O)N2c2cccnc2)cc(C(=O)OC)c1 (stereo not given)	0	0	-	-	-	-
O=C(c1ccccc1)c1nc[nH]c1C(=O)Nc1ccccc1	0	0	0	0	0	0
CN(C1=C(N2CCCCC2)C(=O)c2ccccc2C1=O)c1ccccc1	0	0	0	95	90	0
CC1(c2ccccc2)NC(=S)N2C1NC(=S)N2c1ccccc1 (stereo not given)	0	0	0	70	0	0
CCOC(=O)/C(=N\Nc1ccc(OC)cc1)c1csc(Nc2ccccc2)n1	0	0	0	0	0	0
COC(=O)CSc1nc(N)c(NC(=O)c2ccc(OC)c(OC)c2)c(=O)[nH]1	0	0	0	0	0	0
CCCC(=O)Nc1nc2c(OC)ccc(OC)c2s1	0	0	0	0	61	0
COc1ccc(N2Cc3cccc(C(=O)NC(C)CCc4ccco4)c3C2=O)cc1 (stereo not given)	0	0	0	85.0	92.5	0
Oc1ccc(Br)cc1-c1cc(-c2ccco2)[nH]n1	0	0	0	0	0	0
COc1cc(OC)cc(C(C(=O)NC2CCCCC2)N(C(=O)c2ccno2)c2ccccc2)c1 (stereo not given)	0	0	-	-	-	-
O=C(NC1CC1)C1=C[C@H](c2ccc(C(F)(F)F)cc2)C[C@H](OCc2ccc(CO)cc2)O1	0	-	-	-	-	-
COc1cc2c(cc1NC(=O)CN(C)Cc1nc3ccccc3c(=O)[nH]1)oc1ccccc12	0	-	0	0	0	0
CC(=O)Nc1cccc(NC(=O)c2sc3ncn(CC(=O)N4CCCCC4)c(=O)c3c2C)c1	0	-	0	79	80	0
CCc1ccccc1S(=O)(=O)Cc1ccc(C(=O)NC(C)C)o1	0	0	-	-	-	-
CCN(CC)S(=O)(=O)c1ccc(C)c(NC(=O)COC(=O)c2ccc(C)c(S(=O)(=O)N3CCOCC3)c2)c1	-4.16	0	0	91.5	95.7	0
CC(C)(C)c1nnc2sc(SCC(=O)c3ccccc3)nn2c1=O	0	0	0	0	88	0
COc1cc(C)c(Cl)cc1S(=O)(=O)n1ccnc1C	0	0	0	92	0	0
SMILES	Cav3 T inh	HIV Rev-RRE inh	CYP2C9 activ	CYP2C19 inh	CYP2C9 inh	CYP2C19 activ
CCOC(=O)c1sc(NC(=O)c2ccc(S(=O)(=O)N3CCOCC3)cc2)cc1C	0	0	0	0	0	0
COc1ccc(OCCSc2nnc(-c3ccc(OC)cc3)n2N)cc1	0	0	0	0	0	0
CCCOc1ccc(N2C(=O)C3ON(c4ccccc4)C(c4ccc(O)c(OC)c4)C3C2=O)cc1 (stereo not given)	-	0	0	0	0	0
O=C1CC(c2c[nH]c3ccccc23)C(=O)N1c1ccccc1 (stereo not given)	0	0	-	-	-	-
COc1ccc(OCC(O)CN2C(=O)c3ccccc3S2(=O)=O)cc1 (stereo not given)	0	0	0	92	0	0
CCCOc1ccc(N2C(=O)CC(N3CCCC(C(=O)N4CCCC4)C3)C2=O)cc1 (stereo not given)	0	0	0	0	0	0
CCCCNc1nc2ccccc2n1CC(=O)N1CCc2ccccc2C1	0	0	0	58	0	0
Cc1ccc(NC(=O)Cc2nnc(SCC(=O)c3ccc(Br)cc3)n2C)cc1	0	0	0	0	0	0
Cc1ccc2c(CC(=O)NC3=NCCS3)coc2c1	0	0	0	0	0	0
Cc1ccc(C)c(N2CCN(S(=O)(=O)c3ccc4[nH]c(=O)c(=O)[nH]c4c3)CC2)c1	0	0	0	0	66.5	0
CSc1ccccc1C(=O)NC1CCCCC1	0	0	0	0	0	0
CC(C)c1cc(NCCCN2CCOCC2)n2c(nc3ccccc32)c1C#N	0	-	-	-	-	-
O=C(Cc1cccs1)Nc1cccc(-c2nc3ccccc3o2)c1	0	0	0	0	67	0
N#Cc1c(NCc2ccccc2)ccnc1NCc1cccnc1	0	0	0	99	56	0
CCOC(=O)CSc1ncc(OC)c(=O)[nH]1	0	0	0	0	0	0
CC(C)c1nc(SCC(=O)N2c3ccccc3CC2C)c2ccccc2n1 (stereo not given)	0	0	0	59	99	0
CCOc1ccccc1C(=O)Nc1ccccc1O	0	0	5.7	0	0	0
COc1ccc(N(CC(=O)Nc2cccc(SC)c2)S(C)(=O)=O)cc1	-4.8	-	0	94	89	0
CCOC(=O)c1cc(CC)sc1NC(=O)COC	0	0	0	0	84	0
c1coc(-c2nn3c(Cn4nnc5ccccc54)nnc3s2)c1	0	0	0	76	0	0
COc1ccc(-n2c(SCC(=O)NCC3CCCO3)nc3ccccc32)cc1 (stereo not given)	0	0	0	93	90	0
Nc1nc2ccc([N+](=O)[O-])c(N)c2s1	0	0	0	0	0	0
COc1ccc(C2(C)NC(=O)N(CC(=O)NCCC3=CCCCC3)C2=O)cc1OC (stereo not given)	0	0	0	0	0	0
Cc1cccc(C)c1Nc1nnc(SCc2cc([N+](=O)[O-])cc3c2OCOC3)s1	0	0	0	0	51	0
O=S(=O)(Nn1cnnc1)c1ccccc1Cl	0	0	0	0	0	0
SMILES	Cav3 T inh	HIV Rev-RRE inh	CYP2C9 activ	CYP2C19 inh	CYP2C9 inh	CYP2C19 activ
CC1S/C(=C(\C#N)C(N)=O)N(c2ccc(F)cc2)C1=O (stereo not given)	0	0	0	0	0	0
N#CCC(=O)NCCCOC(=O)Nc1ccc(Cl)c(Cl)c1	0	0	0	0	0	0
CC(C)NS(=O)(=O)c1ccc(OCC(=O)Nc2ccccc2F)cc1	0	0	0	0	0	0
O=C1c2ccsc2SCCN1Cc1c(Cl)cccc1Cl	-5.6	0	0	97	89	0
O=C(CCN1CCN(c2ccccc2)CC1)Nc1ccc(Cl)cc1	0	0	-	-	-	-
Cc1cccc(NC(=O)C2CC(=O)N(c3ccccc3)C2)c1C (stereo not given)	0	0	0	0	0	0
CC(C)OC(=O)c1nnn(-c2nonc2N)c1CN1CCCCCC1	0	0	0	0	0	0
C=CCNC(=S)NNC(=O)c1ccccc1	0	0	0	0	0	0

High-throughput results (PubChem BioAssay)
